Calls of active or inactive are those of the source. The calls are words filed in the database; no cut-off is given here.
Assays:
Spinacia oleracea [1] = assay: Inhibition of photosynthesis in isolated Spinacia oleracea (spinach) chloroplasts assessed as reduction in light-driven ferricyanide reduction at 10 uM; type: functional
Method in brief: (§1)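 Thylakoid membranes from market spinach leaves, homogenized in ice-cold Tricine-NaOH pH 8.0 with NaCl, MgCl2 and 0.4 M sucrose. Osmotically swollen, kept on ice in the dark. Portions with 20 μg chlorophyll incubated at 24 °C with 1 mM K3Fe(CN)6. Run under saturating light (800 μmol m⁻² s⁻¹), A420 read every 30 s for 10 min. Triplicate; percent inhibition versus untreated controls.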

Spinacia oleracea [2] = assay: Inhibition of photosynthesis in isolated Spinacia oleracea (spinach) chloroplasts assessed as reduction in light-driven ferricyanide reduction at 5 uM; type: functional; method in brief: as §1

Structure (SMILES)	inhibition (Spinacia oleracea [1])	inhibition (Spinacia oleracea [2])
O=C1O/C(=C\c2ccccc2)C=C1Cc1ccccc1	29.2%	12.7%
O=C1O/C(=C\c2cccc(F)c2)C=C1Cc1ccccc1	28.8%	9.5%
O=C1O/C(=C\c2ccc(C(F)(F)F)cc2)C=C1Cc1ccccc1	55.5%	34%
O=C1O/C(=C\c2ccccc2Cl)C=C1Cc1ccccc1	30.8%	19.4%
O=C1O/C(=C\c2ccc([N+](=O)[O-])cc2)C=C1Cc1ccccc1	57.8%	49.8%
O=C1O/C(=C\c2cccc(Br)c2)C=C1Cc1ccccc1	22.6%	13.8%
Cc1ccccc1/C=C1/C=C(Cc2ccccc2)C(=O)O1	26%	16.7%
O=C1O/C(=C\c2cccc(Cl)c2)C=C1Cc1ccccc1	20.3%	5.8%
COc1ccc(/C=C2/C=C(Cc3ccccc3)C(=O)O2)cc1O	inactive	inactive
N#Cc1ccc(/C=C2/C=C(Cc3ccccc3)C(=O)O2)cc1	inactive	inactive
O=C1O/C(=C\c2c(F)c(F)c(F)c(F)c2F)C=C1Cc1ccccc1	6.6%	inactive
O=C1O/C(=C\c2ccccc2F)C=C1Cc1ccccc1	49.5%	24.5%
O=C1O/C(=C\c2cccc(O)c2)C=C1Cc1ccccc1	6.9%	inactive
N#Cc1cccc(/C=C2/C=C(Cc3ccccc3)C(=O)O2)c1	inactive	inactive
O=C1O/C(=C\c2ccc(O)cc2)C=C1Cc1ccccc1	6.5%	inactive
COc1ccc(OC)c(/C=C2/C=C(Cc3ccccc3)C(=O)O2)c1	43.5%	30.3%
CN(C)c1cccc(/C=C2/C=C(Cc3ccccc3)C(=O)O2)c1	38.6%	10.9%

Structure (SMILES)	inhibition (Spinacia oleracea [1])	inhibition (Spinacia oleracea [2])
O=C1O/C(=C\c2ccccc2C(F)(F)F)C=C1Cc1ccccc1	44.9%	23.3%
O=C1O/C(=C\c2ccc(-c3ccccc3)cc2)C=C1Cc1ccccc1	inactive	inactive
COc1ccc(/C=C2/C=C(Cc3ccccc3)C(=O)O2)cc1	15%	8.5%
O=C1O/C(=C\c2cccc(C(F)(F)F)c2)C=C1Cc1ccccc1	49.9%	27.3%
Cc1cccc(/C=C2/C=C(Cc3ccccc3)C(=O)O2)c1	16.7%	8%
O=C1O/C(=C\c2ccc(F)cc2)C=C1Cc1ccccc1	25.6%	9.2%
O=C1O/C(=C\c2ccccc2O)C=C1Cc1ccccc1	inactive	inactive
O=C1O/C(=C\c2cccc([N+](=O)[O-])c2)C=C1Cc1ccccc1	39.5%	30%
O=C1O/C(=C\c2ccccc2Br)C=C1Cc1ccccc1	21.8%	inactive
CN(C)c1ccc(/C=C2/C=C(Cc3ccccc3)C(=O)O2)c(Cl)c1	25.4%	13.8%
CN(C)C(=O)Nc1ccc(Cl)c(Cl)c1	95.1%	93.2%
COc1cc(OC)c(/C=C2\C=C(Cc3ccccc3)C(=O)O2)c(OC)c1	43.6%	25.2%
CN(C)c1ccc(/C=C2/C=C(Cc3ccccc3)C(=O)O2)cc1	7.1%	5.7%
O=C1O/C(=C\c2ccc(Cl)cc2)C=C1Cc1ccccc1	5.8%	inactive
O=C1O/C(=C\c2ccc(Br)cc2)C=C1Cc1ccccc1	inactive	inactive
CCc1ccc(/C=C2/C=C(Cc3ccccc3)C(=O)O2)cc1	50.7%	40.6%
Cc1ccc(/C=C2/C=C(Cc3ccccc3)C(=O)O2)cc1	8%	inactive

— ChEMBL document CHEMBL3045564, “Synthesis of photosynthesis-inhibiting nostoclide analogues” (J Agric Food Chem, 2008)
